Reference: ChEMBL document CHEMBL1134147, “3-Arylpiperidines as potentiators of existing antibacterial agents” (Bioorg Med Chem Lett, 2001)
Converted amounts (≈) assume the structure as drawn. Residues, ends and D or L forms follow the SMILES beside them. *: point of attachment. βNA = c1ccc2cc(N*)ccc2c1

Tests used:
Escherichia coli [1] = assay: Antibacterial activity against Escherichia coli strain ATCC 25922; type: functional
Escherichia coli [2] = assay: Inhibitory activity against accumulation of [14C]-labeled Linezolid within wild-type Escherichia coli K12 cells; type: functional, cell-based; conditions: K-12, K12
Summary of the method: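 E. coli K12 grown at 37 °C in LB + 0.2% glucose, rinsed twice, resuspended to OD530 8.0 in 50 mM KPO4 pH 7.0, 1 mM MgSO4, 0.2% glucose. Preincubated 10 min at 37 °C, inhibitor added for 30 min, then 14C-linezolid (30 µM final) 15 min. Cells spun through an oil cushion and scintillation counted. IC50 is half-maximal accumulation relative to 100 µM CCCP control.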

Staphylococcus aureus = assay: Antibacterial activity against Staphylococcus aureus strain ATCC 29213; type: functional

Row | SMILES | MIC (Escherichia coli [1]) [µg/mL] | IC50 (Escherichia coli [2]) [µM] | MIC (Staphylococcus aureus) [µg/mL]
1 | Cl.F[C@@H]1CCNC[C@H]1CCc1cc(Br)ccc1Cl | 64 | 90 | 64
2 | Cl.FC1=C(Cc2cc(Br)ccc2Cl)CNCC1 | 128 | 480 | > 128
3 | COc1ccccc1-c1ccc(CCC2CCCNC2)c(Cl)c1 (configuration not stated) | 64 (≈ 194 µM) | > 900 | 32 (≈ 97 µM)
4 | Cl.O=C1CCNCC1Cc1cc(Br)ccc1Cl (configuration not stated) | > 256 | > 900 | > 128
5 | FC(F)(F)c1cc(CCC2CCCNC2)cc(C(F)(F)F)c1 (configuration not stated) | 64 (≈ 197 µM) | 300 | 64 (≈ 197 µM)
6 | N#Cc1ccc(CCC2CCCNC2)cc1 (configuration not stated) | > 128 | > 900 | > 128
7 | Cc1ccc(C)c(CCC2CCCNC2)c1 (configuration not stated) | > 128 | > 900 | > 128
8 | Cl.Clc1ccc(Br)cc1CCC1CCCNC1 (configuration not stated) | 128 | 185 | 64
9 | N=C(N)NCCC[C@H](NC(=O)[C@@H](N)Cc1ccccc1)C(=O)Nc1ccc2ccccc2c1 [PABETAN] (H-Phe-Arg-βNA) | 256 (≈ 573 µM) | 730 | 
10 | Cl.Clc1ccc(Br)cc1/C=C/C1CCCNC1 (configuration not stated) | 64 | 140 | 32
11 | CCOc1ccc(CCC2CCCNC2)cc1 (configuration not stated) | > 128 | > 900 | > 128
12 | Clc1ccc(Cl)c(CCC2CCCNC2)c1 (configuration not stated) | 128 (≈ 496 µM) | 195 | 64 (≈ 248 µM)
13 | Cl.O[C@H]1CCNC[C@@H]1Cc1cc(Br)ccc1Cl | > 256 | > 900 | > 128
14 | Cl.OC1CCNC[C@@H]1Cc1cc(Br)ccc1Cl (some centres not stated) | > 256 | > 900 | > 128
15 | Clc1cccc(Cl)c1CCC1CCCNC1 (configuration not stated) | > 128 | 290 | > 128
16 | Clc1ccc(CCC2CCCNC2)cc1Cl (configuration not stated) | 128 (≈ 496 µM) | 200 | 128 (≈ 496 µM)
17 | c1ccc(CCC2CCCNC2)cc1 (configuration not stated) | > 128 | > 900 | > 128
18 | F[C@H]1CCNC[C@@H]1CCCc1cc(Br)ccc1Cl |  | 400 | 
19 | Cl.Clc1ccc(Br)cc1CC1=CCCNC1 | 256 | 600 | 128
20 | Cl.F[C@H]1CCNC[C@@H]1Cc1cc(Br)ccc1Cl | 256 | > 900 | > 125
